Test results taken from ChEMBL document CHEMBL1782047, “Retinoid receptor subtype-selective modulators through synthetic modifications of RARgamma agonists” (Bioorg Med Chem, 2009).
Calls of active or inactive are those of the source. The rule behind the calls is not given here.

Assays:
Type in all cases: cell-based
[1] = biological target: T1, Retinoic acid receptor gamma (Mus musculus, UniProt P18911); assay: (§1) Antagonist activity at yeast GAL4 fused mouse RARgamma ligand binding domain expressed in HeLa cells assessed as inhibition of TTNPB-induced receptor transactivation by luciferase reporter gene assay
T1 sequence (P18911 whole entry): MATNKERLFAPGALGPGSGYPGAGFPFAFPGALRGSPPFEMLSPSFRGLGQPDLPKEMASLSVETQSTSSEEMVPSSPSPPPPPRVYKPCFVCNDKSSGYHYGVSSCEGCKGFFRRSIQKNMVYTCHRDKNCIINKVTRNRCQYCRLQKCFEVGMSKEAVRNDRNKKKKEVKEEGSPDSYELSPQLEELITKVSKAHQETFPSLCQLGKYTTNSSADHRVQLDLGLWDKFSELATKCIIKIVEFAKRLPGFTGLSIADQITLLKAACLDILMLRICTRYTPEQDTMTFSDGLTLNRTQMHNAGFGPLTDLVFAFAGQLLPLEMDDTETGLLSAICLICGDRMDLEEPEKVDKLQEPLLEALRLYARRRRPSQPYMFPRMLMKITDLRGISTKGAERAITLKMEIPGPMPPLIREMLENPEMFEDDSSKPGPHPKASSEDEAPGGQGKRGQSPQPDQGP
Method in brief: (§2)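 The Gal4-mRAR fusion HeLa reporter lines [(17m)5-βG-Luc-Neo] were seeded at 160,000 cells/well. After 12 h, cells got 10 nM TTNPB plus rising test-compound concentrations in phenol-red-free DMEM with 5% charcoal-treated FCS for 12 h at 37 °C, 5% CO2. Luciferase in lysates was read luminometrically. Antagonism is the loss of activity relative to TTNPB alone.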

[2] = biological target: T2, Retinoic acid receptor RXR-beta (Homo sapiens) (UniProt P28702); assay: Antagonist activity at yeast GAL4 fused human RXRbeta ligand binding domain expressed in HeLa cells assessed as inhibition of receptor transactivation by luciferase reporter gene assay
T2 sequence (whole entry): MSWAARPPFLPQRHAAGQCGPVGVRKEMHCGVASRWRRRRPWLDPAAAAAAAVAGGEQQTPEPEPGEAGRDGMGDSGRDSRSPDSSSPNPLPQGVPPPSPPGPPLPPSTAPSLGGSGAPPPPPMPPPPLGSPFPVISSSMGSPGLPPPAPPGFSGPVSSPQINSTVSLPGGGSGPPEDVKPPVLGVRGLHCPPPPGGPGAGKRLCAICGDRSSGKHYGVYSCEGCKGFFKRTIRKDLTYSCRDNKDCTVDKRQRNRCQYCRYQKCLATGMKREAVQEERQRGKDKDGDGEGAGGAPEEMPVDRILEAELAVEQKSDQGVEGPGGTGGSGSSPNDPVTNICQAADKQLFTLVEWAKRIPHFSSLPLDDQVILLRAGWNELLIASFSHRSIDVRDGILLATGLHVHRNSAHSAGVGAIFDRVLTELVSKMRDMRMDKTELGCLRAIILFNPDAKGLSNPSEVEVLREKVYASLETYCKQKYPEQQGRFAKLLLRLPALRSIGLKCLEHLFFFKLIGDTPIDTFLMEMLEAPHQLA

[3] = biological target: T3, Retinoic acid receptor gamma (Mus musculus) (UniProt P18911); assay: Agonist activity at yeast GAL4 fused mouse RARgamma ligand binding domain expressed in HeLa cells assessed as receptor transactivation by luciferase reporter gene assay
T3 sequence (whole entry): T1 sequence (P18911 whole entry)
Method in brief: (§3)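 Stably transfected HeLa lines carrying a (17m)5-βG-Luc-Neo reporter and the matching Gal4-mRAR fusion were seeded at 160,000 cells/well. After 12 h, cells were given ligand across a dose range in phenol-red-free DMEM with 5% charcoal-treated FCS and held 12 h at 37 °C, 5% CO2. Lysates were read for luciferase with luciferin, ATP and coenzyme A. Fold induction is compound RLU over vehicle-control RLU.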

[4] = biological target: T4, Retinoic acid receptor alpha (Mus musculus) (UniProt P11416); assay: Agonist activity at yeast GAL4 fused mouse RARalpha ligand binding domain expressed in HeLa cells assessed as receptor transactivation by luciferase reporter gene assay; method in brief: as §3
T4 sequence (whole entry): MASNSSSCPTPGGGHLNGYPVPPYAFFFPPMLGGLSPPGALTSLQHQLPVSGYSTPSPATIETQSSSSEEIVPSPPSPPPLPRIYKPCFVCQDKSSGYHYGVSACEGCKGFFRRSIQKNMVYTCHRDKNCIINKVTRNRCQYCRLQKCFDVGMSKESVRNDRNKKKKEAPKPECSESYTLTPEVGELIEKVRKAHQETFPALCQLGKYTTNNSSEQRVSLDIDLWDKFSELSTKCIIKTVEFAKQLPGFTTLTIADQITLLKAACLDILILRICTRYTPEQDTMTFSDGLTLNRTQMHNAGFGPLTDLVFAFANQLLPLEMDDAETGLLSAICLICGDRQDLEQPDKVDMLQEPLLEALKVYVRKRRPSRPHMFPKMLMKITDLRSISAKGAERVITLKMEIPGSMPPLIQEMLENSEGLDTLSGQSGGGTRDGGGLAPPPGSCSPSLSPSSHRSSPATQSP

[5] = biological target: T3, Retinoic acid receptor gamma (Mus musculus); assay: as §1; method in brief: as §2
[6] = biological target: T4, Retinoic acid receptor alpha (Mus musculus); assay: (§4) Antagonist activity at yeast GAL4 fused mouse RARalpha ligand binding domain expressed in HeLa cells assessed as inhibition of TTNPB-induced receptor transactivation by luciferase reporter gene assay; method in brief: as §2
[7] = biological target: T5, Retinoic acid receptor beta (Mus musculus) (UniProt P22605); assay: (§5) Antagonist activity at yeast GAL4 fused mouse RARbeta ligand binding domain expressed in HeLa cells assessed as inhibition of TTNPB-induced receptor transactivation by luciferase reporter gene assay; method in brief: as §2
T5 sequence (whole entry): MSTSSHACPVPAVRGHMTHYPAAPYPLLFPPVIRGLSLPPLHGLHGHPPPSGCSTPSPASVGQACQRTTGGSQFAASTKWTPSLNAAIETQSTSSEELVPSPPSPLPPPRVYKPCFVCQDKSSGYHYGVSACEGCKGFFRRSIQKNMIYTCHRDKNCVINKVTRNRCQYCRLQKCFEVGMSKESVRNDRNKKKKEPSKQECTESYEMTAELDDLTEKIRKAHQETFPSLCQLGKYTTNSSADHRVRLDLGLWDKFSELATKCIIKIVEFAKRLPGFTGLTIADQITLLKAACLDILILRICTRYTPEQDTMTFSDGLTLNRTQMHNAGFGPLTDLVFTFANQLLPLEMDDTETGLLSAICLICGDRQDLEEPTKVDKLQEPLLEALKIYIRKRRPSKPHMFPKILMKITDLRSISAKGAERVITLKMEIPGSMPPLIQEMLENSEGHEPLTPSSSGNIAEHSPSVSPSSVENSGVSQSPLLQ

[8] = biological target: T2, Retinoic acid receptor RXR-beta (Homo sapiens); assay: Agonist activity at yeast GAL4 fused human RXRbeta ligand binding domain expressed in HeLa cells assessed as receptor transactivation by luciferase reporter gene assay
[9] = biological target: T6, Retinoic acid receptor alpha (Mus musculus, UniProt P11416); assay: as §4; method in brief: as §2
T6 sequence (P11416 whole entry): T4 sequence (whole entry)

[10] = biological target: T7, Retinoic acid receptor beta (Mus musculus, UniProt P22605); assay: as §5; method in brief: as §2
T7 sequence (P22605 whole entry): T5 sequence (whole entry)

SMILES	Activity [3]	Activity [4]	inhibition [5]	inhibition [6]	inhibition [7]	Activity [8]	further results
CC1(C)CC=C(C#Cc2ccccc2)c2ccc(C3=NOC(c4ccc(C(=O)O)cc4)C3)cc21 (racemic)							IC50 [1]: 3000 nM
CC1(C)CC=C(c2ccccc2)c2ccc(C(=O)/C=C/c3ccc(C(=O)O)cc3)cc21	Active	Active					inhibition [2]: Active
CC1(C)CC=C(C#Cc2ccccc2)c2ccc(C(=O)C(=O)Nc3ccc(C(=O)O)cc3F)cc21			Active	Active	Active	Active	
CC1(C)CC=C(c2ccccc2)c2ccc(C3=NOC(c4ccc(C(=O)O)cc4)C3)cc21 (racemic)							IC50 [1]: > 10000 nM
CC1(C)CC=C(C#Cc2ccccc2)c2ccc(C(O)C(=O)Nc3ccc(C(=O)O)cc3F)cc21 (racemic)	inactive	inactive					
Cc1ccc(C2=CCC(C)(C)c3cc(C(=O)C(=O)Nc4ccc(C(=O)O)cc4F)ccc32)cc1			Active	Active	Active	Active	
CC1(C)CC=C(C#Cc2ccccc2)c2ccc(C(=O)/C=C/c3ccc(C(=O)O)cc3)cc21	Active	Active				inactive	inhibition [2]: Active
Cc1ccc(C2=CCC(C)(C)c3cc(C(O)C(=O)Nc4ccc(C(=O)O)cc4F)ccc32)cc1 (racemic)	inactive	inactive	inactive	inactive	inactive	inactive	
Cc1ccc(C2=CCC(C)(C)c3cc(C(O)/C=C/c4ccc(C(=O)O)cc4)ccc32)cc1 (racemic)	inactive						IC50 [9]: 400 nM; IC50 [10]: 2000 nM
Cc1ccc(C2=CCC(C)(C)c3cc(C(=O)/C=C/c4ccc(C(=O)O)cc4)ccc32)cc1							IC50 [9]: < 300 nM; IC50 [10]: 400 nM

Further lines, with some results ahead:

Activity [3]	Activity [4]	inhibition [5]	inhibition [6]	inhibition [7]	Activity [8]	SMILES	further results
		inactive				Cc1ccc(C2=CCC(C)(C)c3cc(C4=NOC(c5ccc(C(=O)O)cc5)C4)ccc32)cc1 (racemic)	
Active	Active	Active	Active	Active	inactive	CC1(C)CC=C(c2ccccc2)c2ccc(C(O)C(=O)Nc3ccc(C(=O)O)cc3F)cc21 (racemic)	
		Active	Active	Active	Active	CC1(C)CC=C(c2ccccc2)c2ccc(C(=O)C(=O)Nc3ccc(C(=O)O)cc3F)cc21	
